Entries after “also recorded” stand apart in the source; their conditions may differ.
How the values were obtained:
[1] = biological target: WT-mCFTR (Mus musculus, UniProt P26361); assay: Inside-out patch-clamp of CFTR currents in transfected CHO cells; type: cell-based; details: 200 nM VX-770, 2 mM ATP
Summary of the method: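 Mouse CFTR expressed in CHO cells; inside-out patches. Phosphorylated channels opened by 2 mM ATP before the potentiator was applied (one potentiator at 200 nM). 5 µM CFTRinh-172 added at the end of each recording for baseline.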

[2] = biological target: F312A-CFTR (Homo sapiens, UniProt P13569, F312A); assay: Inside-out patch-clamp of CFTR currents in transfected CHO cells; type: cell-based; details: 200 nM VX-770, 30 µM ATP, mean
[3] = biological target: S182A-CFTR (Homo sapiens, UniProt P13569, S182A); assay: Inside-out patch-clamp of CFTR currents in transfected CHO cells; type: cell-based; details: 200 nM VX-770, mean
Summary of the method: (§1)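 CFTR construct and GFP plasmid cotransfected into CHO cells, held at 27°C for 2–6 d. Inside-out patches at room temperature, −30 mV, NMDG-Cl solutions at pH 7.4. Channels preactivated with 25 IU PKA plus 2 mM MgATP, then test compound (max 40 µM) applied in 2 mM ATP. ATP-subtracted steady-state currents normalized to the 3 µM response in the same patch. Hill fit with base 0 and maximum 1; EC50 ± SD of fit; 3–7 patches per point.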

[4] = biological target: T1, WT-CFTR (Homo sapiens, UniProt P13569); assay: as above; type: cell-based; details: mean
Summary of the method: as §1

[5] = biological target: N1138L/G551D-CFTR (Homo sapiens, UniProt P13569, G551D/N1138L); assay: as above; type: cell-based; details: mean
Summary of the method: as §1

[6] = biological target: D924N-CFTR (Homo sapiens, UniProt P13569, D924N); assay: as above; type: cell-based; details: 200 nM VX-770, 2 mM ATP, mean
Summary of the method: as §1

[7] = biological target: F236A-CFTR (Homo sapiens, UniProt P13569, F236A); assay: as above; type: cell-based; details: 200 nM VX-770, mean
Summary of the method: as §1

[8] = biological target: S263A-CFTR (Homo sapiens, UniProt P13569, S263A); assay: as above; type: cell-based; details: 200 nM VX-770, mean
Summary of the method: as §1

[9] = biological target: Y304A-CFTR (Homo sapiens, UniProt P13569, Y304A); assay: Inside-out patch-clamp of CFTR currents in transfected CHO cells; type: cell-based; details: 200 nM VX-770, mean
Summary of the method: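 Relaxation assay: PKA-preactivated channels in 2 mM ATP at −30 mV exposed to test compound through a fast three-barrel perfusion system (dead time ∼30 ms). Current decay after sudden removal of 3 µM compound fitted with a single exponential to give relaxation time constant τ.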

[10] = biological target: G551D-CFTR (Homo sapiens, UniProt P13569, G551D); assay: Inside-out patch-clamp of CFTR currents in transfected CHO cells; type: cell-based
Summary of the method: as §1

[11] = biological target: F304Y-mCFTR (Mus musculus, UniProt P26361, F304Y); assay: as above; type: cell-based
Summary of the method: as §1

[12] = biological target: F229A-CFTR (Homo sapiens, UniProt P13569, F229A); assay: as above; type: cell-based; details: 200 nM VX-770, mean
Summary of the method: as §1

[13] = biological target: S1141K/G551D-CFTR (Homo sapiens, UniProt P13569, G551D/S1141K); assay: as above; type: cell-based; details: mean
Summary of the method: as §1

[14] = biological target: T1, WT-CFTR; details: ref Jih and Hwang, 2013; cited from earlier work

T1 sequence (P13569 whole entry): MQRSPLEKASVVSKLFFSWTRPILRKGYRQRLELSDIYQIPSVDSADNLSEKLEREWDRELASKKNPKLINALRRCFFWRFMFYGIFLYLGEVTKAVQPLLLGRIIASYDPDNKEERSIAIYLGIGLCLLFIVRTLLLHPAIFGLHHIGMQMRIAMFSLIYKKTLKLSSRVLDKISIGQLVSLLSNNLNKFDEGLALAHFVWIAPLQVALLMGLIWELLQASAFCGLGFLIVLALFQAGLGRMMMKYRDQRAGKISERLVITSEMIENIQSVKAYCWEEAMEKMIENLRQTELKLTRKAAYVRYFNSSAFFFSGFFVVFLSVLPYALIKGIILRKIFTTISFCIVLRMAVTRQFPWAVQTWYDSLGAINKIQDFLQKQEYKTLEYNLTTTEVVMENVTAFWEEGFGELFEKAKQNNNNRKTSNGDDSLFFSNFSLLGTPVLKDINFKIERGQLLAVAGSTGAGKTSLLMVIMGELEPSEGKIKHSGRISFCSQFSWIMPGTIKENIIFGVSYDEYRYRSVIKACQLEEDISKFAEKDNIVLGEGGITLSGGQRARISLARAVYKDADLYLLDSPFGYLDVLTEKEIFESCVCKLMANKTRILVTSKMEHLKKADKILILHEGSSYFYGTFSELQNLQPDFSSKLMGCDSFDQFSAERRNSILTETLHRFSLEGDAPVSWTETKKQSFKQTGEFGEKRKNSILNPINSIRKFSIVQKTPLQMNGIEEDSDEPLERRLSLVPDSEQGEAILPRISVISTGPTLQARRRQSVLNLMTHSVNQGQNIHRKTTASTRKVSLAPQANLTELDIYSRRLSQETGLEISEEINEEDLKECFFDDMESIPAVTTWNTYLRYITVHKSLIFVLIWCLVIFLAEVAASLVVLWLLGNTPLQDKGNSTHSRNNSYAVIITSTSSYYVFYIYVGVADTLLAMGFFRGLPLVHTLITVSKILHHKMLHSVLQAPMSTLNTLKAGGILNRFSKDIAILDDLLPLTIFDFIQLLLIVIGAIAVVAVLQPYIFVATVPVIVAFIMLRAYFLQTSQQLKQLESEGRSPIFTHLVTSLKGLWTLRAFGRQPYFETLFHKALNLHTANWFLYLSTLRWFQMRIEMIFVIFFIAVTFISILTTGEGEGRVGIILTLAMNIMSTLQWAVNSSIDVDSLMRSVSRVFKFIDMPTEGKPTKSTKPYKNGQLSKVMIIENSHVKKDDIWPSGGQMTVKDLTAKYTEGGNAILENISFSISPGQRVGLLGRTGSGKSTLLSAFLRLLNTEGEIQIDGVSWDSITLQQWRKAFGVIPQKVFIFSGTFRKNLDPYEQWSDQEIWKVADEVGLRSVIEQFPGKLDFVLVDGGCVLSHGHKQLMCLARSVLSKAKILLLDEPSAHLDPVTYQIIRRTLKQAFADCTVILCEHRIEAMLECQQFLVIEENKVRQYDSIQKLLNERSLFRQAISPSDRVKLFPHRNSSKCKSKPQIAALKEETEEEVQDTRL
Sequence of F236A-CFTR (P13569 whole entry F236A): as the sequence (P13569 whole entry) above, with F236A counted along it
Sequence of F229A-CFTR (P13569 whole entry F229A): as the sequence (P13569 whole entry) above, with F229A counted along it
Sequence of S263A-CFTR (P13569 whole entry S263A): as the sequence (P13569 whole entry) above, with S263A counted along it
Sequence of F312A-CFTR (P13569 whole entry F312A): as the sequence (P13569 whole entry) above, with F312A counted along it
Sequence of G551D-CFTR (P13569 whole entry G551D): as the sequence (P13569 whole entry) above, with G551D counted along it
Sequence of S182A-CFTR (P13569 whole entry S182A): as the sequence (P13569 whole entry) above, with S182A counted along it
Sequence of Y304A-CFTR (P13569 whole entry Y304A, the tested form may be a part): as the sequence (P13569 whole entry) above, with Y304A counted along it
Sequence of F304Y-mCFTR (P26361 whole entry F304Y): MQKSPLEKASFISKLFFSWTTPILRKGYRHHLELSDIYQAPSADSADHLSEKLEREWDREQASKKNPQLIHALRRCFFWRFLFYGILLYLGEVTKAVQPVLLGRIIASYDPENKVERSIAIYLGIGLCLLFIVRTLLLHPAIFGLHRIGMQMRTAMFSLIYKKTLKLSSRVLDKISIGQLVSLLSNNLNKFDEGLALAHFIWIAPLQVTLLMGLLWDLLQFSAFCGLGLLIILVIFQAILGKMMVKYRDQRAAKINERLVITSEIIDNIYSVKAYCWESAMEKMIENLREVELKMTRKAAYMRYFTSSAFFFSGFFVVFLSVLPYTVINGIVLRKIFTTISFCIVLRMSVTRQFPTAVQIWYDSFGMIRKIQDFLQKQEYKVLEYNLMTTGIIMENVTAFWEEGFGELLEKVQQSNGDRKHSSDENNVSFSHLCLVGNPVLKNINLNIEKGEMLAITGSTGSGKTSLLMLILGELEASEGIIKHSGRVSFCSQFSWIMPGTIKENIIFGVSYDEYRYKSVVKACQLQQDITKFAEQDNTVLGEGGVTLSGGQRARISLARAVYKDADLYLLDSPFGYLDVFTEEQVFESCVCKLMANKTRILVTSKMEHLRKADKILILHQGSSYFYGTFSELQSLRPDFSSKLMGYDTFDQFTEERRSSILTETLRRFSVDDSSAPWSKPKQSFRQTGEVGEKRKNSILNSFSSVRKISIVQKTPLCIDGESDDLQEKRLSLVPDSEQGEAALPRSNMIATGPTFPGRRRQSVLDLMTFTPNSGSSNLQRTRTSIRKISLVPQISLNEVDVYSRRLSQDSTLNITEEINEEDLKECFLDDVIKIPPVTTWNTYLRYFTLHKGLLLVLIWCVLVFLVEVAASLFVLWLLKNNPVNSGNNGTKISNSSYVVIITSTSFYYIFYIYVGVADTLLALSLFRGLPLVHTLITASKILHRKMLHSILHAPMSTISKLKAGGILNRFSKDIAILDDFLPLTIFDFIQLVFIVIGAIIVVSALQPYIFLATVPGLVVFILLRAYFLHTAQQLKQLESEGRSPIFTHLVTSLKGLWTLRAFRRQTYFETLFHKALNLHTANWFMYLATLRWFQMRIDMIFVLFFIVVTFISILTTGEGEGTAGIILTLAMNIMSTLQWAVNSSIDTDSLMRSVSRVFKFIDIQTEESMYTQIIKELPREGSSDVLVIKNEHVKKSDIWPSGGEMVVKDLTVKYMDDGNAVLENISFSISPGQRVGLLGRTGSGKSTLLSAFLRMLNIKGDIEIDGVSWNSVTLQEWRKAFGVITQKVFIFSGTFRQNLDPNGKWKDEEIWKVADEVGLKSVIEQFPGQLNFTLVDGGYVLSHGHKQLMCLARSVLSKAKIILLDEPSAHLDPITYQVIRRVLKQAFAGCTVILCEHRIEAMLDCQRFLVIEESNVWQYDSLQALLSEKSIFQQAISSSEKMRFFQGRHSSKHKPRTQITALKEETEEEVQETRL
Sequence of N1138L/G551D-CFTR (P13569 whole entry G551D/N1138L): as the sequence (P13569 whole entry) above, with G551D, N1138L counted along it
Sequence of S1141K/G551D-CFTR (P13569 whole entry G551D/S1141K): as the sequence (P13569 whole entry) above, with G551D, S1141K counted along it
Sequence of D924N-CFTR (P13569 whole entry D924N): as the sequence (P13569 whole entry) above, with D924N counted along it
Sequence of WT-mCFTR (P26361 whole entry): as the sequence (P26361 whole entry F304Y) above, with Y304F counted along it

Potentiation of currents by VX-770 [1]: fails to potentiate | τoff (VX-770) [2]: 38 ± 5 s | τon (VX-770) [2]: 15 ± 1 s | τoff (VX-770) [3]: 343 ± 96 s | τon (VX-770) [3]: 8.2 ± 1.5 s | τoff (VX-770) ([4]; current decay on removal of 200 nM VX-770, 2 mM ATP): 361 ± 39 s | τon (VX-770) ([4]; current rise on application of 200 nM VX-770, 2 mM ATP): 6.7 ± 1.2 s | τoff (VX-770) [5]: 268 ± 25 s | τon (VX-770) [5]: 18 ± 5 s | τoff (VX-770) [6]: 115 ± 7 s | τon (VX-770) [6]: 78 ± 18 s | τoff (VX-770) [7]: 173 ± 45 s | τon (VX-770) [7]: 19 ± 8 s | τoff (VX-770) [8]: 288 ± 68 s | τon (VX-770) [8]: 6.1 ± 1.5 s | τoff (VX-770) [9]: 18 ± 6 s | τon (VX-770) [9]: 49 ± 11 s | τoff (VX-770) ([10]; current decay on removal of VX-770, mean): 68 ± 14 s | τon (VX-770) ([10]; current rise on application of VX-770, mean): 5.9 ± 2.4 s | τoff (VX-770) [12]: 338 ± 49 s | τon (VX-770) [12]: 6.2 ± 1.3 s | τoff (VX-770) [13]: 221 ± 50 s | τon (VX-770) [13]: 14 ± 6 s
Structure (SMILES): CC(C)(C)c1cc(C(C)(C)C)c(NC(=O)c2c[nH]c3ccccc3c2=O)cc1O [VX-770, N-(2,4-di-tert-butyl-5-hydroxyphenyl)-4-oxo-1,4-dihydroquinoline-3-carboxamide]
Potentiation of currents by VX-770 [11]: restores the potentiating effects; also recorded: Restoring the effect | Saturating concentration for VX-770 [14]: 200 nM

— publication PMC6605684 (The Journal of General Physiology, 2019)
